Test results as given in PubChem BioAssay AID688 (PCMD, 2007).
Among all 27,000 compounds or so, about 250 (0.93%) were called active.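 The calls were made as follows: active = mutant luminescence inhibited past about 50% while wild type luminescence and mutant growth stay under set limits (limit read from the data); inconclusive = mutant versus wild type luminescence inhibition gap past a set limit; inactive = the rest.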 The full list was thinned out, with actives kept by preference.

assay: GCN4-lacZ reporter reduction in eIF2B-epsilon mutant yeast, primary screen, S. cerevisiae, eIF2B-epsilon R284H, Beta-Glo luminescence (AID 688); conditions: growth inhibition: measured here: mutant yeast growth, toxicity, concentration not given here; inhibition: stronger effect = higher value, screened at 25 µM (by protocol)
In short: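 Times: 16 h growth with compound at 30 °C, 90 min Beta-Glo step; Assay system: yeast eIF2B-epsilon R284H mutant carrying GCN4–beta-galactosidase fusion; Measure: % inhibition of reporter signal and growth versus controls; Dosing: one concentration, 25 µM, 0.25% DMSO; Buffer or medium: YPD yeast growth medium; Measured by: Beta-Glo luminescence plus absorbance at 595 nm.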

Compound | growth inhibition | inhibition
Cc1nnc(SCC(=O)N2CCN(c3ccccc3)CC2)n1-c1ccccc1 | -9.52% | 1.9% (inactive)
CCOCCn1c(C(C)C)nc2ccccc21 | – | -14.4% (inactive)
CCn1c(=O)cc(O)c2ccccc21 | 11.1% | 2.94% (inactive)
Cc1cc(Oc2ccccc2)nc(N2CCOCC2)n1 | 5.41% | 12.4% (inactive)
O=C(CSc1nnc(-c2cnccn2)n1Cc1ccco1)c1ccc(Cl)c(Cl)c1 | -22.6% | 4.49% (inactive)
Cc1noc(NS(=O)(=O)c2ccc(NC(=O)C34CCC(CC3)C4)cc2)c1C | 2.7% | -23.3% (inactive)
CCOc1ccc(NC(=O)CN(C)CC(=O)Nc2cccc(Cl)c2C)cc1OCC | -23.8% | 30.2% (inactive)
COCCNC(=O)COc1ccccc1C | 6.67% | 9.39% (inactive)
Cc1ccc(C(=O)N/N=C/c2sc(=O)n(Cc3cccc(C(=O)O)c3)c2Cl)cc1 | -9.52% | 18.2% (inactive)
CCOC(=O)CSc1nnc(CNC(=O)Cc2ccccc2)n1-c1ccccc1OC | -1.72% | 36.1% (inactive)
CCCCCCc1cc2cc(-c3nnc(-c4cccc(OC)c4)o3)c(=O)oc2cc1O | – | -37.6% (inactive)
Cc1ccc(S(=O)(=O)c2nc(NCCCn3ccnc3)sc2Cl)cc1 | 15.9% | 26% (inactive)
CCCCOc1ccc(NC(=O)CSCC(=O)OCC)cc1 | – | 25% (inactive)
COC(=O)C1=C(C)Nc2ncnn2C1c1cccnc1 (configuration not stated) | 10% | 1.7% (inactive)
O=C1CCCc2nn(-c3ccccc3)nc21 | 7.14% | 6.25% (inactive)
O=C1c2ccncc2C(=O)N1C1CCCCC1 | 8.93% | 68.7% (active)
CC(C)n1c(-c2cccs2)nc2ccccc21 | 14.7% | 15% (inactive)
CCOc1ccc(C(=O)NC(C(=O)NCc2ccccn2)C(C)C)cc1 (configuration not stated) | -4.76% | -9.95% (inactive)
O=C(COc1ccccc1Cl)Nn1cnnc1 | -7.89% | 14.3% (inactive)
O=C(O)c1cc(S(=O)(=O)N2CCCCCC2)c(Cl)cc1Cl | – | 8.58% (inactive)
C=CCSC1=C(C#N)C(c2cc(Br)c(O)c(OC)c2)CC(=O)N1 (configuration not stated) | -19.1% | 17.8% (inactive)
CC(=O)Nc1ccc(S(=O)(=O)N2CCN(C3CCCCCCC3)CC2)cc1 | 9.09% | -9.55% (inactive)
CCOC(=O)c1[nH]c2ccc(OC)cc2c1NC(=O)N1CCOCC1 | – | -48.6% (inactive)

Compound | growth inhibition | inhibition
O=C(NC1(C(F)(F)F)NC(=O)N(Cc2cccnc2)C1=O)c1ccccc1Cl (configuration not stated) | -9.52% | 12.7% (inactive)
CC(=O)NC1=NN(C(C)=O)C(C)(c2ccc(Cl)s2)S1 (configuration not stated) | 6.67% | 44.3% (inactive)
O=C(NC(C(=O)NCCN1CCOCC1)C12CC3CC(CC(C3)C1)C2)C1CCCCC1 (configuration not stated) | 28.1% | 15.3% (inactive)
C=CCNC(=O)CCCC(=O)NCC=C | -4.76% | -58.7% (inactive)
CCC(C)NC(=O)CCCc1ccccc1 (configuration not stated) | -2.38% | 7.79% (inactive)
COCCOCCn1cnc2ccccc21 | 6.67% | 18.1% (inactive)
COc1ccc(NC(=O)Nc2ccc3nc(C)c(C)nc3c2)cc1 | -13.5% | -3.08% (inactive)
COc1ccc(-n2c(SCC(=O)Nc3ccc4c(c3)OCO4)nnc2C(C)N2CCCCC2)cc1 (configuration not stated) | -17.2% | 32% (inactive)
COc1ccc(-c2nnc(SCC(=O)c3ccc4c(c3)OCCO4)o2)cc1 | -27.1% | 9.99% (inactive)
CS(=O)(=O)c1ccc2nc(NC(=O)C3C4C=CC(C4)C3C(=O)O)sc2c1 (configuration not stated) | -6.9% | 55.1% (active)
Cc1ccc(NC(=O)N2CCC(O)(c3cccnc3)CC2)cc1 | 12.8% | 17.2% (inactive)
C=CCn1c(SCCOc2ccc(OC)cc2)nnc1C(NC(=O)c1ccc(OC)cc1)C(C)C (configuration not stated) | -10% | 21.4% (inactive)
O=C(Nc1nc2ccc(S(=O)(=O)N3CCCC3)cc2s1)C1CCCO1 (configuration not stated) | -18.2% | 18.6% (inactive)
O=C(O)CCSc1nnc(-c2ccccc2)n1-c1ccccc1 | -9.09% | 19.8% (inactive)
CCCc1nc2c3cnn(-c4cccc(Cl)c4)c3ncn2n1 | – | 17.9% (inactive)
COc1ccc(C2CC(=O)C=C(NCC3CCCO3)C2)cc1 (configuration not stated) | 10.8% | 17.6% (inactive)
Cc1ccc(-n2c(SCC(=O)Nc3ccc4c(c3)OCO4)nnc2-c2ccccn2)cc1 | -2.78% | -3.69% (inactive)
CC1(C)CC(=O)C=C(N2CCCC2)C1 | – | 30.3% (inactive)
Cn1c2c(c(=O)n(C)c1=O)C(c1cccc([N+](=O)[O-])c1)Nc1ccccc1O2 (configuration not stated) | -14.3% | 20.4% (inactive)
COc1ccc(CN(CC(=O)NC2CCCC2)C(=O)CCC(=O)Nc2cc(C)on2)cc1 | -15.6% | -35.1% (inactive)
COC(=O)c1ccc(Sc2ccc(F)cc2)c(N)c1 | 27% | 23.2% (inactive)
O=C(CS(=O)(=O)Cc1ccccc1)Nc1cccnc1 | – | 11.1% (inactive)
